Screening data as filed in PubChem.
Compounds with a hit are over-represented: about 3% of the library has one in this group of screens.
PfGluPho inh: PfG6PD (Plasmodium falciparum) enzyme inhibition; inhibition, % at 20 µM; actives 0.78% (n = 350,000); PfGluPho enzyme, NADPH resazurin-diaphorase fluorescence;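 active = inhibition reaching at least a set limit at 20 µM in the primary screen, cut at about 59% in these data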;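 also: 0% = DMSO wells with substrate and 100% = DMSO wells lacking glucose-6-phosphate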
MC4R barr agon: activates human MC4R beta-arrestin recruitment | activation, % at 8.9 µM | actives 0.98% (n = 360,000) | U2OS MC4R beta-arrestin complementation, luminescence; percent of melanotan II response, DMSO zero;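 active = activation above a per-plate cutoff, the mean activation of sample wells on that plate plus 3 SD, cut at about 8% in these data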
Target sequence (P32245 whole entry, looked up): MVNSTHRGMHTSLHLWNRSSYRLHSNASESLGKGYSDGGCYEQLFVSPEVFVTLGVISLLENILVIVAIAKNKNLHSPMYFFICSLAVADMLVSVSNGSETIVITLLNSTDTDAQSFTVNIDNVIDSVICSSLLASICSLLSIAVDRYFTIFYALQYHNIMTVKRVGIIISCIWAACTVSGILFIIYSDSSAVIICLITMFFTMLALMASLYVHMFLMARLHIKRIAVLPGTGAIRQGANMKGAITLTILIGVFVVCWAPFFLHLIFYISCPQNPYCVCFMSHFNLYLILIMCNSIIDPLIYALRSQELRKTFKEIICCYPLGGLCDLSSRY
MC4R antag cAMP: blocks human MC4R cAMP signaling; actives 0.48% (n = 360,000); inhibition, % at 6.5 µM; MC4R-expressing cells, MTII-stimulated cAMP, LANCE TR-FRET; P32245;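 active = inhibition above its plate's cutoff, the mean of tested wells on that plate plus 3 SD, cut at about 29% in these data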;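 also: 0% = Melanotan II alone and 100% = Melanotan II plus saturating MCL0020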
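System – human MC4R-expressing U2OS cells · Also added – Melanotan II · Dosing – one concentration, 6.5 µM nominal · Timing – 30-min compound, 1-h challenge, 1-h detection, room temperature · Measured by – Eu-cAMP/anti-cAMP TR-FRET, emission 671 nm · Replicates – singlicate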
B2AR ag: agonists of human beta-2 adrenergic receptor inducing internalization | AID 504454 | Am2.2-beta2AR cells, FAP receptor internalization, flow cytometry | response, % (concentration not given with the values) | actives 0.43% (n = 340,000) | P07550;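 active = response above a set limit, near 3 SD of response in nonfluorescent compounds, cut at about 42% in these data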
ABHD5-PLIN5 inh: inhibitors of human ABHD5-perilipin-5 interaction | Q00G26+Q8WTS1 | Split G. princeps luciferase complementation, luminescence, 4 h | inhibition, % at 4 µM | actives 0.78% (n = 360,000) | AID 602281;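 active = inhibition above the mean inhibition across every tested compound plus 3 SD, cut at about 22% in these data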;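 also: 0% = DMSO only wells and the 100% control is not disclosed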
* marks the source's active call; other numbers are inactive results.

Results for CCN(CC)CCn1c(=S)[nH]c2cc(C(=O)NCc3ccccc3Cl)ccc2c1=O ?
PfGluPho inh: -12; MC4R barr agon: -1; MC4R antag cAMP: 5; B2AR ag: 11; ABHD5-PLIN5 inh: 1

Results for COC(=O)Cn1c(CN2CCN(c3ccccc3F)CC2)nc2c1c(=O)n(C)c(=O)n2C ?
PfGluPho inh: 1; MC4R barr agon: 0; MC4R antag cAMP: 8; B2AR ag: -8; ABHD5-PLIN5 inh: -1

How did CCN(CCCNC(=O)Cn1ncc2c(=O)oc3ccccc3c21)c1cccc(C)c1 do in these assays?
PfGluPho inh: 18; MC4R barr agon: 9.4*; MC4R antag cAMP: 7; B2AR ag: 10; ABHD5-PLIN5 inh: 0

What do the screens show for `Cc1cc(NC(=O)CSc2nc(C(C)C)nc3sc(C)c(C)c23)no1`?
PfGluPho inh: -17; MC4R barr agon: 8.4*; MC4R antag cAMP: -4; B2AR ag: -9; ABHD5-PLIN5 inh: -2

What do the screens show for `Cc1cccc(NC(=O)CSCC(=O)OCc2ccccn2)c1`?
PfGluPho inh: -2; MC4R barr agon: 0; MC4R antag cAMP: 2; B2AR ag: 0; ABHD5-PLIN5 inh: 10

What do the screens show for `CS(=O)(=O)Nc1cccc(C2=NN(C(=O)c3ccco3)C(c3cccs3)C2)c1` (centres undefined)?
PfGluPho inh: 30; MC4R barr agon: -3; MC4R antag cAMP: 8; B2AR ag: 1; ABHD5-PLIN5 inh: 5

What do the screens show for `CC(=O)c1ccc(NC(=O)c2cccc(NC(=O)c3ccccc3)c2)cc1`?
PfGluPho inh: -17; MC4R barr agon: 8.4*; MC4R antag cAMP: 1; B2AR ag: 0; ABHD5-PLIN5 inh: -10

How did COCCCn1c(=O)c2ccccc2n(Cc2ccc(C)cc2)c1=O do in these assays?
PfGluPho inh: -9; MC4R barr agon: 0; MC4R antag cAMP: 14; B2AR ag: -2; ABHD5-PLIN5 inh: -2

What do the screens show for `O=C(NCc1ccc2c(c1)OCO2)c1ccc(Cl)nc1`?
PfGluPho inh: 17; MC4R barr agon: -1; MC4R antag cAMP: 4; B2AR ag: -2; ABHD5-PLIN5 inh: -1

How did Cc1cc(=O)[nH]c(N/N=C/c2c(C)oc3ccccc23)n1 do in these assays?
PfGluPho inh: 13; MC4R barr agon: -2; MC4R antag cAMP: 2; B2AR ag: -2; ABHD5-PLIN5 inh: 1

Results for CC(C)n1cc(C#N)c(N)n1 ?
PfGluPho inh: 15; MC4R barr agon: -1; MC4R antag cAMP: 11; B2AR ag: 4; ABHD5-PLIN5 inh: 5

What do the screens show for `O=C(Nc1cnn(Cc2ccc(F)cc2)c1)c1cc(-c2cccs2)on1`?
PfGluPho inh: -3; MC4R barr agon: 13*; MC4R antag cAMP: -1; B2AR ag: -6; ABHD5-PLIN5 inh: -7

What do the screens show for `Cn1cnc2nc(Cl)nc(Cl)c21`?
PfGluPho inh: -11; MC4R barr agon: -2; MC4R antag cAMP: -9; B2AR ag: 62*; ABHD5-PLIN5 inh: -1

Results for Cc1csc(=O)n1CCC(=O)OCC(=O)Nc1ccc(F)c(F)c1F ?
PfGluPho inh: 12; MC4R barr agon: 2; MC4R antag cAMP: 13; B2AR ag: -3; ABHD5-PLIN5 inh: 3

How did CCCCc1ccc(C2C3=C(CC(C)(C)CC3=O)NC3=C2C(=O)c2ccccc23)cc1 (centres undefined) do in these assays?
PfGluPho inh: 23; MC4R barr agon: -4; MC4R antag cAMP: 10; B2AR ag: 25; ABHD5-PLIN5 inh: 4

Results for Cc1ccc(/C=C2\C(=O)NC(=O)N2C)o1 ?
PfGluPho inh: 21; MC4R barr agon: -1; MC4R antag cAMP: -7; B2AR ag: 10; ABHD5-PLIN5 inh: 16

How did CC[n+]1ccccc1/C=C/c1ccc(N(C)C)cc1 do in these assays?
PfGluPho inh: 1; MC4R barr agon: -1; MC4R antag cAMP: -26; B2AR ag: -342; ABHD5-PLIN5 inh: 5

How did Cc1cccc(Oc2cnn(C(C)(C)C)c(=O)c2Cl)c1 do in these assays?
PfGluPho inh: -11; MC4R barr agon: 8.8*; MC4R antag cAMP: 6; B2AR ag: -8; ABHD5-PLIN5 inh: -6

Results for O=C1C=CC2(O[C@H](c3ccccc3)[C@@H](c3ccccc3)O2)[C@H](Sc2ccccc2O)C1 ?
PfGluPho inh: 54; MC4R barr agon: -3; MC4R antag cAMP: 28; B2AR ag: 42*; ABHD5-PLIN5 inh: 94*

How did O=C(Nc1ccccc1-c1ccccc1)C(c1ccccc1)c1ccccc1 do in these assays?
PfGluPho inh: 0; MC4R barr agon: 9.4*; MC4R antag cAMP: 1; B2AR ag: -3; ABHD5-PLIN5 inh: 1

How did O=C(NCCc1ccccc1)c1ccc(-c2ccc(F)c(F)c2)c2ccoc12 do in these assays?
MC4R barr agon: 5; MC4R antag cAMP: 12; ABHD5-PLIN5 inh: -7

How did NC(=O)CC(NC(=O)c1cccc(Br)c1)c1ccc(N2CCC(Br)CC2)c([N+](=O)[O-])c1 (centres undefined) do in these assays?
PfGluPho inh: 4; MC4R barr agon: -2; MC4R antag cAMP: -1; B2AR ag: -15; ABHD5-PLIN5 inh: -2

How did COc1cccc(-c2cnc3c(NC=O)cc(-c4ccccc4Oc4ccccc4)cn23)c1 do in these assays?
MC4R barr agon: 8.8*; MC4R antag cAMP: 1; ABHD5-PLIN5 inh: 0

What do the screens show for `O=C(NCc1cccc(CNC(=O)c2ccco2)c1)c1ccco1`?
PfGluPho inh: -2; MC4R barr agon: -2; MC4R antag cAMP: 2; B2AR ag: -5; ABHD5-PLIN5 inh: 0

How did COc1ccc(NC(=O)C(C2CC2)n2c(=O)c(-c3ccco3)nc3ccccc32)cc1 (centres undefined) do in these assays?
ABHD5-PLIN5 inh: -6

How did COC(=O)c1ccc(N2NC(=O)/C(=C/c3cc(OC)c(O)c(OC)c3)C2=O)cc1 do in these assays?
PfGluPho inh: 5; MC4R barr agon: -1; MC4R antag cAMP: 4; B2AR ag: -18; ABHD5-PLIN5 inh: -6

What do the screens show for `COc1ccc(/C=N/NC(=O)c2cc(C)n(-c3ccccc3)c2C)cc1OC`?
PfGluPho inh: -12; MC4R barr agon: -1; MC4R antag cAMP: -8; B2AR ag: 6; ABHD5-PLIN5 inh: -6

How did O=C(Nc1ccc2c(c1)oc1ccccc12)c1ccncc1 do in these assays?
PfGluPho inh: -10; MC4R barr agon: 2; MC4R antag cAMP: -9; B2AR ag: 38; ABHD5-PLIN5 inh: 22*

What do the screens show for `Nc1nonc1-n1nnc(C(=O)N/N=C/c2ccc(Br)cc2)c1-c1ccc2c(c1)OCO2`?
PfGluPho inh: -8; MC4R barr agon: 8.8*; MC4R antag cAMP: 7; B2AR ag: 9; ABHD5-PLIN5 inh: 3

What do the screens show for `CCNC(=O)/C(C#N)=C/c1c(N2CCOCC2)nc2ccccn2c1=O`?
PfGluPho inh: -7; MC4R barr agon: -3; MC4R antag cAMP: 20; B2AR ag: 47*; ABHD5-PLIN5 inh: 2
